Experimental findings from ChEMBL document CHEMBL1135725, “N-Aryl N'-hydroxyguanidines, a new class of NO-donors after selective oxidation by nitric oxide synthases: structure-activity relationship” (J Med Chem, 2002) are described below.

Common to all, as to format: functional
Common to all, as to settings: Mus musculus

Substrate in data set [1]: COc1ccc(NC(=N)NO)cc1
As to the kind of experiment: (§1) Kinetic constant for NO formation during oxidation by NADPH and molecular Oxygen with NOS II. A digest of the protocol: (§2)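 Recombinant NOS II (E. coli-expressed, purified) assayed at 37 °C in 50 mM HEPES pH 7.4 with 1 mM NADPH, 100 μM BH4, 5 mM DTT, SOD and catalase (100 U/mL each), and 12-15 μM oxyhemoglobin. Substrate was varied from 5 μM to 2.5 mM. Enzyme level was set to keep oxyhemoglobin conversion below 30%. Kinetic constants come from the initial methemoglobin formation rate at 401 nm; three to four experiments.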

Substrate in data set [2]: Cc1ccc(NC(=N)NO)cc1
Described as §1. The method in brief: as §2

Substrate in data set [3]: N/C(=N/c1ccc(F)cc1)NO
The data set is described as §1. A digest of the protocol: as §2

Substrate in data set [4]: N/C(=N/c1ccc(O)cc1)NO
The description is as §1. A digest of the protocol:
as §2

Substrate in data set [5]: N/C(=N/c1ccsc1)NO
The description is as §1. The method in brief: as §2

Substrate in data set [6]: N=C(NO)Nc1ccccc1
The data set is described as §1. The method in brief: as §2

The Km is the concentration of substrate that gives half-maximal velocity.

B1: Nitric oxide synthase, inducible (Mus musculus), P29477 (protein)
chain: MACPWKFLFKVKSYQSDLKEEKDINNNVKKTPCAVLSPTIQDDPKSHQNGSPQLLTGTAQNVPESLDKLHVTSTRPQYVRIKNWGSGEILHDTLHHKATSDFTCKSKSCLGSIMNPKSLTRGPRDKPTPLEELLPHAIEFINQYYGSFKEAKIEEHLARLEAVTKEIETTGTYQLTLDELIFATKMAWRNAPRCIGRIQWSNLQVFDARNCSTAQEMFQHICRHILYATNNGNIRSAITVFPQRSDGKHDFRLWNSQLIRYAGYQMPDGTIRGDAATLEFTQLCIDLGWKPRYGRFDVLPLVLQADGQDPEVFEIPPDLVLEVTMEHPKYEWFQELGLKWYALPAVANMLLEVGGLEFPACPFNGWYMGTEIGVRDFCDTQRYNILEEVGRRMGLETHTLASLWKDRAVTEINVAVLHSFQKQNVTIMDHHTASESFMKHMQNEYRARGGCPADWIWLVPPVSGSITPVFHQEMLNYVLSPFYYYQIEPWKTHIWQNEKLRPRRREIRFRVLVKVVFFASMLMRKVMASRVRATVLFATETGKSEALARDLATLFSYAFNTKVVCMDQYKASTLEEEQLLLVVTSTFGNGDCPSNGQTLKKSLFMLRELNHTFRYAVFGLGSSMYPQFCAFAHDIDQKLSHLGASQLAPTGEGDELSGQEDAFRSWAVQTFRAACETFDVRSKHHIQIPKRFTSNATWEPQQYRLIQSPEPLDLNRALSSIHAKNVFTMRLKSQQNLQSEKSSRTTLLVQLTFEGSRGPSYLPGEHLGIFPGNQTALVQGILERVVDCPTPHQTVCLEVLDESGSYWVKDKRLPPCSLSQALTYFLDITTPPTQLQLHKLARFATDETDRQRLEALCQPSEYNDWKFSNNPTFLEVLEEFPSLHVPAAFLLSQLPILKPRYYSISSSQDHTPSEVHLTVAVVTYRTRDGQGPLHHGVCSTWIRNLKPQDPVPCFVRSVSGFQLPEDPSQPCILIGPGTGIAPFRSFWQQRLHDSQHKGLKGGRMSLVFGCRHPEEDHLYQEEMQEMVRKRVLFQVHTGYSRLPGKPKVYVQDILQKQLANEVLSVLHGEQGHLYICGDVRMARDVATTLKKLVATKLNLSEEQVEDYFFQLKSQKRYHEDIFGAVFSYGAKKGSALEEPKATRL
In the case of B1, the Km in data set [1] was 2600 µM; in data set [2], 1100 µM; in data set [3], 300 µM; in data set [4], 425 µM; in data set [5], 25 µM; in data set [6], 270 µM.
